Values belong to the compound of their own block, whether it stands above or below them.
What was measured:
[1] = Metabolic stability in human liver microsomes; format: in vitro ADME
[2] = Metabolic stability in human hepatocytes; format: in vitro ADME
[3] = Apparent passive permeability, RRCK; format: in vitro ADME, Canine
[4] = iv/po PK in rat; format: in vivo
Method in brief: (§1)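 Each species study used two animals per dose. Clearance is the observed plasma clearance. The same studies also gave steady-state volume of distribution, half-life, oral bioavailability and percent renal clearance.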

[5] = target: PDE5A1 (Homo sapiens, UniProt O76074); assay: Phosphodiesterase SPA assay, PDE5A1; format: biochemical; conditions: PDE5/2 selectivity
[6] = tested on: broad spectrum BioPrint panel; assay: Broad spectrum BioPrint panel selectivity screening; conditions: no significant activities
[7] = iv/po PK in NHP; format: in vivo, Cynomolgus monkeys; conditions: male, cynomolgus monkey, plasma, 1 mg/kg
Method in brief: as §1

[8] = Predicted human pharmacokinetics; conditions: predicted from in vitro and in vivo properties

CLint scaled [1]: 16 mL/min/kg
CLint scaled [2]: 18 mL/min/kg
Papp ([3]; dog, MDCK): 23 ×10⁻⁶ cm/s
Structure (SMILES): Cc1nn2c(-c3c(C)nn(C)c3-c3ccc(C(F)(F)F)cc3)nc(C)c2c(=O)[nH]1 [Compound 1]
in vivo rat clearance profile [4]: not show any extra-hepatic clearance pathways

selectivity over other phosphodiesterases (margin) [5]: ≥ 1000 fold
CLint scaled [1]: < 8 mL/min/kg
CLint scaled [2]: < 0.36 mL/min/kg
decrease of passive permeability relative to 1 ([3]; RRCK Papp, 2 vs 1): 3 fold
IC50 or EC50 in BioPrint panel [6]: > 10 µM
clearance [7]: 4 mL/min/kg
predicted human plasma clearance [8]: 2.9 mL/min/kg
predicted human t1/2 [8]: 3.7 h
predicted human volume of distribution [8]: 0.9 L/kg
Structure (SMILES): Cc1nn2c(-c3c(C)nn(C)c3-c3ccc(C(F)(F)F)cc3)nc(CO)c2c(=O)[nH]1 [Compound 2, 7-(1,3-dimethyl-5-(4-(trifluoromethyl)phenyl)-1H-pyrazol-4-yl)-5-(hydroxymethyl)-2-methylimidazo[5,1-f][1,2,4]triazin-4(3H)-one]

CLint scaled [1]: < 8 mL/min/kg
Structure (SMILES): Cc1nn2c(-c3c(CO)nn(C)c3-c3ccc(C(F)(F)F)cc3)nc(C)c2c(=O)[nH]1 [Compound 5]

CLint scaled [1]: < 9.2 mL/min/kg
Structure (SMILES): Cc1nn2c(-c3c(CO)nn(C)c3-c3ccc(C(F)(F)F)cc3)nc(CO)c2c(=O)[nH]1 [Compound 6]
